Measurements as given in ChEMBL document CHEMBL1154557, “Induction of choline acetyltransferase activity in cholinergic neurons by stolonidiol: structure-activity relationship” (J Nat Prod, 2000).
Activity calls are given as the source filed them. The calls are words filed in the database; no cut-off is given here.

Experiments:
[1] = target: T1, Choline O-acetyltransferase (Rattus norvegicus) (UniProt P32738); assay: Induction of ChAT activity in rat forebrain cells at 1 ug/mL relative to control; assay type: cell-based
T1 sequence (whole entry): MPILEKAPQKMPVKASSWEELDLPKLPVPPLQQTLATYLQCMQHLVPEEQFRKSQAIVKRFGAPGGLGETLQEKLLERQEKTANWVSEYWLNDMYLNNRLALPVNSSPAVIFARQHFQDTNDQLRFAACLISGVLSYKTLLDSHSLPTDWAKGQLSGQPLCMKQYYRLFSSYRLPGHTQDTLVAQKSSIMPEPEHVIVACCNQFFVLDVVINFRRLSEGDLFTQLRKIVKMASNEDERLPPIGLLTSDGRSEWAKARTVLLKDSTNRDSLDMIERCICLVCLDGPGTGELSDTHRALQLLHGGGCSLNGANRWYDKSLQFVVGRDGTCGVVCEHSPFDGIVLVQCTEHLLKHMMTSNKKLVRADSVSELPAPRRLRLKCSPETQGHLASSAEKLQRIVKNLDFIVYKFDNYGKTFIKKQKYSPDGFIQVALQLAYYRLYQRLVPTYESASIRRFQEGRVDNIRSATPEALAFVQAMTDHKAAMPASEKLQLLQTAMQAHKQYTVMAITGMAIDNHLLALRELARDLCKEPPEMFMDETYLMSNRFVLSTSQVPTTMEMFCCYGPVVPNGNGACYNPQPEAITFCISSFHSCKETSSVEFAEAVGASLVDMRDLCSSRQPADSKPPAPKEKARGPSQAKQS
In short: (§1)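 Basal forebrain from E17–19 rat embryos, papain-dissociated, plated at 1 × 10^6 cells/well in DMEM/F12 with 5% FBS and 5% horse serum. After 7 days of preculture, cells were exposed for 3 days. Lysate (1% Triton X-100, pH 6.8 Tris) was incubated with 25 µM [14C]acetyl-CoA and 8 mM choline with eserine for 1 h at 37 °C. Extracted [14C]ACh was counted. Results are % of control, n = 3.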

[2] = target: T1, Choline O-acetyltransferase (Rattus norvegicus); assay: Induction of ChAT activity in rat forebrain cells at 0.1 ug/mL relative to control; assay type: cell-based; in short: as §1
[3] = target: T1, Choline O-acetyltransferase (Rattus norvegicus); assay: Induction of ChAT activity in rat forebrain cultured cells at 10 ug/mL after 3 days relative to control; assay type: cell-based; in short: as §1
[4] = target: T2, Choline O-acetyltransferase (Mus musculus) (UniProt Q03059); assay: Induction of ChAT activity in mouse SN49 cultured cells at 1 ug/mL after 3 days relative to control; assay type: cell-based
T2 sequence (whole entry): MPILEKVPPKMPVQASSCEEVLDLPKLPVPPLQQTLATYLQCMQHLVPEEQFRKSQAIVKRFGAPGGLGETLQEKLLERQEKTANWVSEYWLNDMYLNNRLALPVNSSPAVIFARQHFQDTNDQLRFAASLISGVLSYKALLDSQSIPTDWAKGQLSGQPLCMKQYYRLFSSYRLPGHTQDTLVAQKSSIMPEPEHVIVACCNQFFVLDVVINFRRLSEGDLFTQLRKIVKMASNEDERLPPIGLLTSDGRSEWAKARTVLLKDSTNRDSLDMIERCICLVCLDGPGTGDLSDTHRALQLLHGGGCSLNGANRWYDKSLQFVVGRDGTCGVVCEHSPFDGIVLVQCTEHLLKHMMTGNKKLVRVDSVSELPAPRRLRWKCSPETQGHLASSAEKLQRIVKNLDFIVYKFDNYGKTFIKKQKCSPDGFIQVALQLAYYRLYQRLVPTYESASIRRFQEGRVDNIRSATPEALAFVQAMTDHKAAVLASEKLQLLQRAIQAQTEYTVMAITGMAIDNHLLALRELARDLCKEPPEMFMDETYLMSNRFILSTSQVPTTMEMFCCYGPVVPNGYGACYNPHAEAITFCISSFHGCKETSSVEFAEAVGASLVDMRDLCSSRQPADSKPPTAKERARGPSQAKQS
In short: (§2)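 Mouse septal SN49 hybrid cells were grown in DMEM with 10% FBS and plated at 2 × 10^5 cells/well. After 24 h at 37 °C, compound was added for a further 48 h. ChAT was measured in Triton lysates as [14C]acetylcholine formed from 25 µM [14C]acetyl-CoA and 8 mM choline chloride (0.1 mM eserine, 37 °C, 1 h) by scintillation counting. Results are % of control, n = 3, with Dunnett test.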

[5] = target: T2, Choline O-acetyltransferase (Mus musculus); assay: Induction of ChAT activity in mouse SN49 cultured cells at 0.01 ug/mL after 3 days relative to control; assay type: cell-based; in short: as §2
Rattus norvegicus [6] = organism: Rattus norvegicus; assay: Induction of ChAT mRNA expression in rat forebrain cells at 1 ug/mL after 6 hrs by RT-PCR method; assay type: functional, cell-based
In short: (§3)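 Cultured rat embryo basal forebrain cells were exposed for 6 h. ChAT mRNA was assessed by RT-PCR, and ethidium bromide-stained products were quantified by optical scanning as relative intensities.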

[7] = Cytotoxicity against rat basal forebrain cells at 10 ug/mL
[8] = target: T2, Choline O-acetyltransferase (Mus musculus); assay: Induction of ChAT activity in mouse SN49 cultured cells at 0.1 ug/mL after 3 days relative to control; assay type: cell-based; in short: as §2
[9] = target: T1, Choline O-acetyltransferase (Rattus norvegicus); assay: Induction of ChAT activity in rat forebrain cultured cells at 0.01 ug/mL after 3 days relative to control; assay type: cell-based; in short: as §1
[10] = Cytotoxicity against rat forebrain cells at 10 ug/mL; assay type: cell-based
Rattus norvegicus [11] = organism: Rattus norvegicus; assay: Induction of ChAT mRNA expression in rat forebrain cells at 0.1 ug/mL after 6 hrs by RT-PCR method; assay type: functional, cell-based; in short: as §3
[12] = target: T1, Choline O-acetyltransferase (Rattus norvegicus); assay: Induction of ChAT activity in rat forebrain cultured cells at 1 ug/mL after 3 days relative to control; assay type: cell-based; in short: as §1
[13] = target: T1, Choline O-acetyltransferase (Rattus norvegicus); assay: Induction of ChAT activity in rat forebrain cultured cells at 0.1 ug/mL after 3 days relative to control; assay type: cell-based; in short: as §1
[14] = target: T2, Choline O-acetyltransferase (Mus musculus); assay: Induction of ChAT activity in mouse SN49 cultured cells at 10 ug/mL after 3 days relative to control; assay type: cell-based; in short: as §2

Structure (SMILES) | Activity [1] [%] | Activity [2] [%] | further results
C=C1CC[C@@H]2O[C@]2(COC(=O)CCCCC)C[C@H]2O[C@@]23[C@H](C(C)(C)O)CC[C@@]3(C)CC1 | 164 | 139 | 
COC1(OC)CC[C@@H]2O[C@]2(CO)C[C@H]2O[C@@]23[C@H](C(C)(C)O)CC[C@@]3(C)CC1 | 104 | 109 | 
C=C1CC[C@@H]2O[C@]2(COC(=O)CCCCCCCCCCCCC)C[C@H]2O[C@@]23[C@H](C(C)(C)O)CC[C@@]3(C)CC1 | 174 | 97.6 | 
C=C1CC/C=C(/CO)C/C=C2\[C@H](C(C)(C)O)CC[C@@]2(C)CC1 | 122 | 109 | 
C=C1CC[C@@H]2O[C@]2(CO)C[C@H]2O[C@@]23[C@H](C(C)(C)O)CC[C@@]3(C)CC1 [STOLONIDIOL] | 231 | 127 | Activity [3]: 38.2%; Activity [4]: 145%; Activity [5]: 146%; Activity (Rattus norvegicus [6]): Active; Activity [7]: Toxic; Activity [8]: 142%; Activity [9]: 130%; Activity [10]: Toxic; Activity (Rattus norvegicus [11]): Active; Activity [12]: 139%; Activity [13]: 178%; Activity [14]: 92.7%
C=C1CC[C@@H]2O[C@]2(COC(=O)c2ccccc2)C[C@H]2O[C@@]23[C@H](C(C)(C)O)CC[C@@]3(C)CC1 | 173 | 116 | 
C=C1CC[C@@H]2O[C@]2(COC(=O)CCC)C[C@H]2O[C@@]23[C@H](C(C)(C)O)CC[C@@]3(C)CC1 | 179 | 118 | 
C=C1CC[C@@H](Cl)[C@@](O)(COC(=O)c2ccc(Br)cc2)C[C@H]2O[C@@]23[C@H](C(C)(C)O)CC[C@@]3(C)CC1 | 95.3 | 96.7 | 
C=C1CC[C@@H](OC)[C@@](O)(CO)C[C@H]2O[C@@]23[C@H](C(C)(C)O)CC[C@@]3(C)CC1 | 92.3 | 89.2 | 
C=C1CC[C@@H]2O[C@]2(COC(=O)CCCCCCCCCCC)C[C@H]2O[C@@]23[C@H](C(C)(C)O)CC[C@@]3(C)CC1 | 143 | 108 | 
C=C1CC[C@@H]2O[C@]2(COC(C)=O)C[C@H]2O[C@@]23[C@H](C(C)(C)O)CC[C@@]3(C)[C@H](OC(C)=O)C1 | 161 | 11.5 | 
C=C1CC[C@@H]2O[C@]2(COC(C)=O)C[C@H]2O[C@@]23[C@H](C(C)(C)O)CC[C@@]3(C)CC1 | 210 | 89.2 | 
